From ChEMBL document CHEMBL2311442, “Identification of novel antimycobacterial chemical agents through the in silico multi-conformational structure-based drug screening of a large-scale chemical library” (Eur J Med Chem, 2013)
Activity calls are given as the source filed them. No cut-off for these calls is given here.

Columns and labels:
[1] = tested on: Mycobacterium vanbaalenii; assay: Growth inhibition of Mycobacterium vanbaalenii at 50 uM up to 24 hrs; format: functional; conditions: Mycolicibacterium vanbaalenii
Outline: (§1)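 Mycobacteria grown overnight or 2 days at 37 C, 300 rpm in 3.7% brain heart infusion broth; M. smegmatis diluted 8x before seeding. Diluted culture incubated with compound (M. vanbaalenii 50 uM, M. smegmatis 100 uM). Controls: 0.3% DMSO (negative), isoniazid (positive). A595 read at 4, 8, 18, 24 h. Mean ± SEM of four experiments; Dunnett's test.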

[2] = tested on: Mycobacterium vanbaalenii; assay: Antimycobacterial activity against Mycobacterium vanbaalenii incubated up to 24 hrs; format: functional, Mycolicibacterium vanbaalenii
Outline: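 M. vanbaalenii grown overnight or 2 days at 37 C, 300 rpm in 3.7% brain heart infusion broth, diluted, then incubated in medium with compound across a dose range. Growth read as A595 at 4, 8, 18 and 24 h; growth rate (%) taken from 24 h culture. IC50 from dose-response; mean ± SD, four independent experiments.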

[3] = tested on: Mycobacterium vanbaalenii; assay: Growth inhibition of Mycobacterium vanbaalenii at 50 uM after 18 hrs; format: functional; conditions: Mycolicibacterium vanbaalenii; outline: as §1
Escherichia coli [4] = assay: Toxicity against Escherichia coli JM 109 at 50 uM after 24 hrs; format: organism-based; conditions: in vivo
[5] = tested on: Mycolicibacterium smegmatis; assay: Growth inhibition of Mycobacterium smegmatis at 100 uM after 24 hrs; format: functional, organism-based; outline: as §1
Escherichia coli [6] = assay: Toxicity against Escherichia coli BL21 at 50 uM after 24 hrs
[7] = Cytotoxicity against human SH-SY5Y at 50 uM after 2 days by CCK8 assay; format: cell-based; conditions: 48 h
Outline: (§2)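 MDCK (5.0 x 10^3/well) and SH-SY5Y (1.5 x 10^4/well) in DMEM with 10% FBS, penicillin/streptomycin, 2 mM glutamine. Starved in 0.25% FBS (MDCK overnight, SH-SY5Y 2 days), then given compound at 50 uM in 0.25% FBS medium. Exposure: MDCK 1 day, SH-SY5Y 2 days. CCK-8 added, 3 h, WST-8 formazan A450. Isoniazid 50 uM control; mean ± SEM, n=4; Dunnett's test.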

MDCK = assay: Cytotoxicity against MDCK at 50 uM after 1 day by CCK8 assay; format: cell-based, Canis lupus familiaris; conditions: dog, 24 h; outline: as §2
[8] = target: T1, Enoyl-[acyl-carrier-protein] reductase [NADH] (Mycobacterium tuberculosis, UniProt P9WGR1); assay: Inhibition of Mycobacterium tuberculosis InhA
T1 sequence (P9WGR1 whole entry): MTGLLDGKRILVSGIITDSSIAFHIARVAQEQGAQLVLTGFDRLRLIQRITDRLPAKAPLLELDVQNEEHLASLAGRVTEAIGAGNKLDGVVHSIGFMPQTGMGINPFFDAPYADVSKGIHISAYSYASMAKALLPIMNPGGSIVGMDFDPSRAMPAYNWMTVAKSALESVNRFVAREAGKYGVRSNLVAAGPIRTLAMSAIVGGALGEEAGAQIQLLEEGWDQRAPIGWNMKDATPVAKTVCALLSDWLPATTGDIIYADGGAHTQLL

Thymidylate kinase = target: T2, Thymidylate kinase (Mycobacterium tuberculosis, UniProt P9WKE1); assay: Inhibition of Mycobacterium tuberculosis thymidine monophosphate kinase
T2 sequence (P9WKE1 whole entry): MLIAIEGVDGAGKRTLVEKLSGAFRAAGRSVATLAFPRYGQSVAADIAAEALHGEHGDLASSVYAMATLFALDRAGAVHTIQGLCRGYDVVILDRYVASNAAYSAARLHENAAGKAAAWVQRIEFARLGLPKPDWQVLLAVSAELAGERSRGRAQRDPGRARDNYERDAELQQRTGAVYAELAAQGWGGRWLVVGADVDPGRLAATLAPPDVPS

CCCCc1cc(=O)oc2cc(OCC(=O)OCC)c(Cl)cc12
growth inhibition (GI) [1]: inactive

CCOc1ccc(NC(=O)CSc2nc3ccc(NC(=O)c4ccccc4C)cc3s2)cc1
growth inhibition (GI) [1]: inactive

O=C(Oc1cccc2cccnc12)c1ccc(S(=O)(=O)c2ccc(Cl)cc2)cc1
IC50 [2]: 20 µM
growth inhibition (GI) [1]: Active
growth inhibition (GI) [3]: Active
Activity (Escherichia coli [4]): Non-toxic
growth inhibition (GI) [5]: Active
Activity (Escherichia coli [6]): Non-toxic
Activity [7]: Non-toxic
Activity (MDCK): Non-toxic

COc1ccc(-c2cc3ccccc3oc2=O)cc1NC(=O)COc1ccc(Cl)cc1C
growth inhibition (GI) [1]: inactive

COC(=O)COc1ccc(NC(=O)c2ccc(C(C)(C)C)cc2)cc1
growth inhibition (GI) [1]: inactive

CC(C)Oc1cccc(-c2cc(C(=O)NCCc3ccc(S(N)(=O)=O)cc3)c3ccccc3n2)c1
IC50 [2]: 15 µM
growth inhibition (GI) [1]: Active
growth inhibition (GI) [3]: Active
Activity (Escherichia coli [4]): Non-toxic
growth inhibition (GI) [5]: Active
Activity (Escherichia coli [6]): Non-toxic
Activity [7]: Non-toxic
Activity (MDCK): Non-toxic

O=C(Nc1ccc(OCc2ccccc2)cc1)C1CCN(C(=O)c2ccc([N+](=O)[O-])cc2)CC1
growth inhibition (GI) [1]: inactive

CCCc1cc(=O)oc2cc(OCC(=O)OCc3ccccc3)c(Cl)cc12
growth inhibition (GI) [1]: inactive

NC(=O)C1=CN([C@@H]2O[C@H](COP(=O)(O)OP(=O)(O)OC[C@H]3O[C@@H](n4cnc5c(N)ncnc54)[C@H](O)[C@@H]3O)[C@@H](O)[C@H]2O)C=C[C@H]1C(=O)c1ccncc1
Ki [8]: 0.75 nM

Cc1ccc(Nc2nc(Nc3ccc(C)cc3)nc(Sc3nnc(C)s3)n2)cc1
IC50 [2]: 22 µM
growth inhibition (GI) [1]: Active
growth inhibition (GI) [3]: Active
Activity (Escherichia coli [4]): Non-toxic
growth inhibition (GI) [5]: Active
Activity (Escherichia coli [6]): Non-toxic
Activity [7]: Toxic
Activity (MDCK): Toxic

CCc1cc(=O)oc2cc(OCC(=O)OCc3ccccc3)c(Cl)cc12
growth inhibition (GI) [1]: Active
growth inhibition (GI) [3]: Active
growth inhibition (GI) [5]: inactive

Cc1cn([C@H]2C[C@H](CN=[N+]=[N-])[C@@H](COP(=O)(O)O)O2)c(=O)[nH]c1=O
Ki (Thymidylate kinase): 10 µM

NNC(=O)c1ccncc1 [ISONIAZID]
IC50 [2]: 2.6 µM
growth inhibition (GI) [3]: Active
growth inhibition (GI) [5]: Active
